High-throughput results: PubChem BioAssay, Johns Hopkins Ion Channel Center
Sampled rows, rich in hits. Any-hit rate of the full collection: about 3.1%.
KCNQ1 block = human KCNQ1 channel inhibition; CHO-K1 KCNQ1, FluxOR thallium flux fluorescence; active compounds read high; B-score at 10 µM; 1.3% of 310,000 active; AID 2642;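 active = compounds whose thallium flux B-score, printed positive for inhibition, exceeds three library SD while starting fluorescence stays within three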;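 note: channel opened by potassium depolarization with thallium stimulus after 20 min compound exposure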
KCNK9 block = human KCNK9 channel inhibition; HEK293 KCNK9, FluxOR thallium flux fluorescence; active compounds read low; B-score at 10 µM; Q9NPC2; 1.2% of 310,000 active;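 active = ratio B-score over 3 SD below the library mean, with starting fluorescence within 5 SD of its mean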;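 note: negative B-score means less thallium flux so channel inhibition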
Target sequence (Q9NPC2 whole entry, looked up): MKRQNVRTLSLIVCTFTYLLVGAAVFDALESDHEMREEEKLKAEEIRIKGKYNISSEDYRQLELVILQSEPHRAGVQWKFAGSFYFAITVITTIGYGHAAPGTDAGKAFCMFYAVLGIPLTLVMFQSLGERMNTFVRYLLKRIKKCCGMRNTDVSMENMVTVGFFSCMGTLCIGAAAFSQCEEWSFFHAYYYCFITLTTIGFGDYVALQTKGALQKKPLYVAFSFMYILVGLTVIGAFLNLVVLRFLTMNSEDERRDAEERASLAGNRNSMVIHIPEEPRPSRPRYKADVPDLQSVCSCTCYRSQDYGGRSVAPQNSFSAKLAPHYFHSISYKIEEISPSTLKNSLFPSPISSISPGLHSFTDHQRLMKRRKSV
KCNK3 inh = human KCNK3 channel inhibition, primary screen; O14649; CHO-KCNK3 thallium flux, FluxOR fluorescence; active compounds read low; 0.84% of 340,000 active; AID 602410; B-score at 10 µM;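 active = B-score under library mean minus 4 SD, starting fluorescence ratio at most library mean plus 5 SD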;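 note: more negative B-score means stronger inhibition of thallium flux through KCNK3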
KCNQ1 pot = potentiates or activates the human KCNQ1 potassium channel; CHO-K1 KCNQ1, thallium flux FluxOR fluorescence; active compounds read high; 0.35% of 310,000 active; P51787; B-score at 10 µM;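 active = fluorescence ratio B-score, a plate-corrected score, at least three library SD, with initial intensity B-score within 5 SD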
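Assay system: CHO-K1 cells stably expressing KCNQ1; Medium: assay buffer with matched DMSO; Also added: K+/Tl+ depolarizing stimulus; Dosing: single dose; Timing: dye 90 min, compound 20 min, room temperature; Measured by: kinetic FluxOR thallium fluorescence, 10-s 1-Hz baseline, 110-s post-stimulus read; Read-out: peak-minus-minimum fluorescence over initial fluorescence, negative-control normalized, B-scored.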
hERG rescue = shields human hERG channel from block by proarrhythmic agents. Q12809. CHO-hERG, FluxOR thallium flux, dofetilide IC70 present. activation (rescue from dofetilide block), less the hit threshold, % at 10 µM. 0.51% of 310,000 active. AID 1511;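 active = activation above the mean of controls blocked by dofetilide plus 5 SD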;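 note: thallium influx through hERG after potassium depolarization seen as dye fluorescence rise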
Each line names hits and unclear results; the compound was inactive in the other large screens.

COc1ccc(Cn2c(=S)[nH]c3ccccc32)cc1	hERG rescue 7.2
COc1ccc(CNS(=O)(=O)c2ccc(F)c(C(=O)Nc3ccccc3OC)c2)cc1	none
CCCCCCc1cc2cc(C(=O)OCC)c(=O)oc2cc1O	KCNQ1 block 8
O=C(Nc1cc(C(F)(F)F)ccc1N1CCOCC1)C1=NN(c2ccccc2)C(=O)CC1	none
Cc1cc(OCC(=O)Nc2ccncc2)cc(C)c1Cl	none
N#Cc1cc(C(=O)Cc2ccccc2)c[nH]1	none
COc1ccc(C2CC(=O)c3c(O)cc(O)cc3O2)c(CC=C(C)C)c1OC (configuration not stated)	none
CCC(C)NC(=O)C1CCC(=O)N1CCc1ccccc1 (configuration not stated)	none
OCCN(CCO)c1ccc(C(c2ccccc2Cl)c2ccc(N(CCO)CCO)cc2Cl)c(Cl)c1	KCNQ1 pot 11
CCc1cc2c(=O)n(CCC(C)C)c(=S)[nH]c2s1	KCNQ1 pot 35, hERG rescue 26
CCOc1ccccc1N1CCN(Cc2ccco2)CC1	none
Cn1nc([N+](=O)[O-])c(C(C#N)c2ccccn2)c(Cl)c1=O (configuration not stated)	none
CCc1cc(=O)[nH]c(SCc2ccc(C)cc2)n1	hERG rescue 4.9
O=C(CSc1n[nH]c(=O)[nH]c1=O)Nc1ccc(SC(F)F)cc1	none (no result: KCNQ1 block, KCNK9 block, KCNQ1 pot, hERG rescue)
CC(C)[C@H](NC(=O)OC(C)(C)C)c1nnc(SCC(=O)Nc2ccc(Br)cc2)o1	KCNQ1 block 6
COc1ccccc1N(C(=O)c1snc(C(N)=O)c1N)C(C(=O)NC1CCCC1)c1ccco1 (configuration not stated)	KCNQ1 block 6
O=C(CSc1nc2ccccc2s1)N1N=C(c2cccs2)CC1c1ccc(F)cc1 (configuration not stated)	KCNK9 block -6.86
Cc1cccc(NC(=S)NCc2ccc(F)cc2)c1C	none
Cc1cc2nccc(-c3ccc(Cl)c([N+](=O)[O-])c3)n2n1	none
COc1cccc(/C=C/C(=O)NCc2cn3cc(Cl)ccc3n2)c1OC	none
Cc1cn(CC(=O)NCc2ccc3c(c2)OCO3)c(=O)[nH]c1=O	none (no result: KCNQ1 block, KCNK9 block, KCNQ1 pot, hERG rescue)
CCOc1cc(/C=C(\C#N)C(=O)Nc2cccc(C(=O)O)c2)ccc1OCc1ccccc1Cl	KCNQ1 block 6
CCN(CC)S(=O)(=O)c1ccc2nc(CCl)[nH]c2c1	none
COc1ccc(NC(=O)CN2C(=O)S/C(=C/c3cccn3-c3ccc(C(=O)O)cc3)C2=O)cc1	hERG rescue 16
Cc1c(C(=O)Nc2ccccc2[N+](=O)[O-])csc1-c1ccccc1	KCNK9 block -6.7
COc1ccc(C2(c3ccc(OC)cc3)NC(=O)N(CC(=O)Nc3ccc(OC(F)F)cc3)C2=O)cc1	KCNQ1 block 9
CCOC(=O)c1c(NC(=O)c2ccc(C)cc2)sc2c1CC(C)(C)OC2	KCNQ1 block 8
Cc1ccc(NC(=O)COc2ccccc2C(=O)NCCN(C)C)cc1	hERG rescue 6.9 (no result: KCNK3 inh)
COC(=O)CC1(C(=O)OC)Oc2ccccc2C(=O)N1c1ccc(F)cc1F (configuration not stated)	none
COc1nccnc1NS(=O)(=O)c1ccc(NC(=S)NC(=O)c2ccccc2F)cc1	KCNQ1 pot 8
CCCSc1nc(N)cc(=O)[nH]1	hERG rescue 4.7
O=C(COC(=O)/C=C/c1ccc2c(c1)OCO2)NC1CC1	hERG rescue 5.4
COc1ccc(C(=O)CCS(=O)(=O)c2ccc(F)cc2)cc1OC	KCNQ1 pot 24
Cc1ccc(C2C(/C=C3/SC(=S)NC3=O)=C(c3cccs3)Oc3ccccc32)cc1 (configuration not stated)	KCNQ1 pot 8
CC1Cc2ccccc2N1C(=S)NC(=O)c1cccc(Br)c1 (configuration not stated)	KCNQ1 pot 92, hERG rescue 80
Cc1ccccc1NC(=S)NCCC(c1ccccc1)c1ccccc1	KCNQ1 block 7
Cc1cccc(N2CCN(S(=O)(=O)c3ccc4c(c3)CC(C)N4C(=O)C3CC3)CC2)c1C (configuration not stated)	KCNQ1 block 6
